Calls of active or inactive are those of the source. The rule behind the calls is not given here.
How the values were obtained:
[1] = biological target: T1, Alpha-1A adrenergic receptor (Oryctolagus cuniculus) (UniProt O02824); test: Binding affinity to rabbit aorta adrenergic alpha1A receptor assessed as inhibition of phenylephrine-induced constriction after 30 mins
T1 sequence (whole entry): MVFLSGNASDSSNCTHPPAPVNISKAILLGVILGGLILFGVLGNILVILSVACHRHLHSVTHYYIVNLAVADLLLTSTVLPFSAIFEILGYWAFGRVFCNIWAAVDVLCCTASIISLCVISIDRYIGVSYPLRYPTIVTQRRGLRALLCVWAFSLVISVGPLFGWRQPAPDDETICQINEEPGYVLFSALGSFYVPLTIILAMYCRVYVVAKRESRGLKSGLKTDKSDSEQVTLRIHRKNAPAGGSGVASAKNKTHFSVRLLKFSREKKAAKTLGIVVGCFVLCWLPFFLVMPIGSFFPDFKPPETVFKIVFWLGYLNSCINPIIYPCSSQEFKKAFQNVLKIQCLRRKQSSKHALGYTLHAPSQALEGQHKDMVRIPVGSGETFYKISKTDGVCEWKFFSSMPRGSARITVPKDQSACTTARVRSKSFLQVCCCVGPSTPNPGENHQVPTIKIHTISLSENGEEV
Procedure, shortened: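 Rabbit aortic rings (3–4 mm) held in organ bath under 20 mN resting tension, equilibrated 30 min. Cumulative phenylephrine curves (5 × 10⁻⁹–5 × 10⁻⁴ M) run without or with 30 μM antagonist after 30 min preincubation. EC50 from non-linear sigmoidal fit per experiment; concentration ratio r gives KB via Schild equation r − 1 = [B]/KB. Mean ± S.E.M of 4–6 experiments.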

Oryctolagus cuniculus = test: Hypotensive activity in New Zealand albino rabbit adrenergic alpha1 receptor assessed as inhibition of phenylephrine-induced rabbit systemic vascular resistance at 100 ug/kg, iv administered as bolus dose; format: functional, organism-based
Procedure, shortened: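 Anaesthetised New Zealand albino rabbits of either sex (3.0 kg), given pentobarbital 40 mg/kg i.v. plus a 5 mg/kg top-up, tracheotomised, ventilated with room air and paralysed with pancuronium 1 mg/kg i.v. After 15–30 min stabilisation, phenylephrine dose-response curves (0.1–100 μg/kg, i.v.) were run with or without test compound given i.v. (0.1–100 μg/kg). Recording was continuous over 30 min. Systemic vascular resistance = MAP/cardiac output × 80 (dyn s/cm⁵).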

Rattus norvegicus = species: Rattus norvegicus; test: Selectivity ratio of Ki for rat liver adrenergic alpha1B receptor to Ki for rat salivary gland adrenergic alpha 1A
Procedure, shortened: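 [3H]-prazosin competition binding on rat liver membranes (α1B) and rat salivary gland membranes (α1A), about 150 µg protein, 45 min at 25 °C in 50 mM TRIS-HCl with 1 mM EDTA, pH 7.4. Radioligand was 0.1 nM (liver) or 0.06 nM (salivary). […] Filtration, then scintillation counting. Ki from IC50 by Cheng–Prusoff; ratio of the two Ki values.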

[2] = biological target: T1, Alpha-1A adrenergic receptor (Oryctolagus cuniculus); test: Ratio of BMY7378 KB to compound KB for rabbit aorta adrenergic alpha1A receptor assessed as inhibition of phenylephrine-induced constriction after 30 mins
[3] = biological target: T2, Alpha-1D adrenergic receptor (Rattus norvegicus, UniProt P23944); test: Antagonist activity at adrenergic alpha 1D receptor in rat thoracic aorta assessed as inhibition of noradrenaline-induced contraction after 1 hr; format: functional, tissue-based; details: read-out: pA2 (converted)
T2 sequence (P23944 whole entry): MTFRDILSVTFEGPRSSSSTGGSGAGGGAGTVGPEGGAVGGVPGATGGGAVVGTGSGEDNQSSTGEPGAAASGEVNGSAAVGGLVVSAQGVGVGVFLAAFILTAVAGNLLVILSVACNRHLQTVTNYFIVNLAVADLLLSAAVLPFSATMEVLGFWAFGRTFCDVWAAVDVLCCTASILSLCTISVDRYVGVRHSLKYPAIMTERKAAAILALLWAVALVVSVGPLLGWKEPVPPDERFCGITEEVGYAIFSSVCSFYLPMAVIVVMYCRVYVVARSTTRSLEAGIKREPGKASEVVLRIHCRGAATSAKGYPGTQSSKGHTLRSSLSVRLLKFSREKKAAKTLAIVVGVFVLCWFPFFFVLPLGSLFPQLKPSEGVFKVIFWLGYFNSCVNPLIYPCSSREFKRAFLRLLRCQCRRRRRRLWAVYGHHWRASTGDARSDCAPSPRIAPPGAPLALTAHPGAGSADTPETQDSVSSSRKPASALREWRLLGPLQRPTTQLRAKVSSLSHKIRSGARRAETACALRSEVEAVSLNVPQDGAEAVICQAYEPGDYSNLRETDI

[4] = biological target: T3, Alpha-1A adrenergic receptor (Rattus norvegicus, UniProt P43140); test: Displacement of [3H]prazosin from rat salivary gland adrenergic alpha 1A receptor after 45 mins by liquid scintillation counter
T3 sequence (P43140 whole entry): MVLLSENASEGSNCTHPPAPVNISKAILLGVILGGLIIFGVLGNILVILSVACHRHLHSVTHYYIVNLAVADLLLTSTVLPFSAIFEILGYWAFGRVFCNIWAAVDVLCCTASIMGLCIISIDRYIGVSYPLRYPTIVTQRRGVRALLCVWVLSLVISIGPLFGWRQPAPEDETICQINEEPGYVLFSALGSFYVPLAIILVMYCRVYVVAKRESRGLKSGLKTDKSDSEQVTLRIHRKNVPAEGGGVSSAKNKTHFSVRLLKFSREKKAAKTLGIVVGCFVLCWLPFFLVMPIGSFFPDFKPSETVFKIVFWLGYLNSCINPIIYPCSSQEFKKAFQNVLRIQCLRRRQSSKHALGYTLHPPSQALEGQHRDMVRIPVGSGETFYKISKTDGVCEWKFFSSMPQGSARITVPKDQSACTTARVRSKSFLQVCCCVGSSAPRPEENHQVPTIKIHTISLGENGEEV

[5] = biological target: T4, Alpha-1B adrenergic receptor (Rattus norvegicus, UniProt P15823); test: Displacement of [3H]prazosin from rat liver adrenergic alpha1B receptor after 45 mins by liquid scintillation counter
T4 sequence (P15823 whole entry): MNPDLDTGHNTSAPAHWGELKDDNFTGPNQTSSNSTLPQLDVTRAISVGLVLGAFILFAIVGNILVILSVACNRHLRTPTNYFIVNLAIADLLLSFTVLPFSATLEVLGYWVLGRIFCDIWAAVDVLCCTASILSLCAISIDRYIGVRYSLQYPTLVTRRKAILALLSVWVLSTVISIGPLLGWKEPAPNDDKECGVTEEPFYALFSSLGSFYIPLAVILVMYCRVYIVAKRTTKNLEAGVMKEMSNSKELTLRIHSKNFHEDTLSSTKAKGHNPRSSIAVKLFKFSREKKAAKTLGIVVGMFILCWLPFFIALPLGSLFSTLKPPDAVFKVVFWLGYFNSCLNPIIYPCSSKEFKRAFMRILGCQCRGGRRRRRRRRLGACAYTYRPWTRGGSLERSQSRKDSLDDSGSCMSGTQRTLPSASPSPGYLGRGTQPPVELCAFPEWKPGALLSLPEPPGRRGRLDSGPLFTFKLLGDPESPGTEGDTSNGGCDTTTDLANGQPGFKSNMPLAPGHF

[6] = biological target: T5, Alpha-1D adrenergic receptor (Rattus norvegicus) (UniProt P23944); details: Thoracic aorta
T5 sequence (whole entry): T2 sequence (P23944 whole entry)

c1ccc(N2CCN(CCc3ccc4c(c3)OCO4)CC2)cc1
Kb [1]: 270 nM

c1ccc(N2CCN(CCOc3ccc4c(c3)OCO4)CC2)cc1
Kb [1]: 10300 nM

c1ccc(N2CCN(Cc3ccc4c(c3)OCO4)CC2)cc1
Kb [1]: 25000 nM

c1ccc(N2CCN(CCCOc3ccc4c(c3)OCO4)CC2)cc1
Kb [1]: 27500 nM

COc1cc2nc(N3CCN(C(=O)c4ccco4)CC3)nc(N)c2cc1OC
inhibition (Oryctolagus cuniculus): Active

c1ccc(N2CCN(CCCCc3ccc4c(c3)OCO4)CC2)cc1
Kb [1]: 9380 nM

c1ccc(CN2CCN(c3ccccc3)CC2)cc1
Kb [1]: 25000 nM

COc1ccccc1N1CCN(CCc2ccc3c(c2)OCO3)CC1
Ratio Ki (Rattus norvegicus): 40
Ratio [2]: 80
inhibition (Oryctolagus cuniculus): Active
Kb [3]: 0.0251 nM
IC50 [4]: 0.269 nM
IC50 [5]: 6.03 nM
Ki [5]: 5.55 nM
Kb [1]: 18 nM
pKb [6]: 10.3

Fc1ccc(N2CCN(CCc3ccc4c(c3)OCO4)CC2)cc1
Kb [1]: 410 nM

c1ccc(CCCN2CCN(c3ccccc3)CC2)cc1
Kb [1]: 9380 nM

Clc1ccc(N2CCN(CCc3ccc4c(c3)OCO4)CC2)cc1
Kb [1]: 1240 nM

COc1ccccc1N1CCN(CCN2C(=O)CC3(CCCC3)CC2=O)CC1
Kb [1]: 1450 nM

c1ccc(CCCCN2CCN(c3ccccc3)CC2)cc1
Kb [1]: 1420 nM

COc1ccc(N2CCN(CCc3ccc4c(c3)OCO4)CC2)cc1
Kb [1]: 870 nM

COc1ccccc1N1CCN(CCCc2ccc3c(c2)OCO3)CC1
Kb [1]: 130 nM

c1ccc(CCN2CCN(c3ccccc3)CC2)cc1
Kb [1]: 1460 nM

c1ccc(OCCN2CCN(c3ccccc3)CC2)cc1
Kb [1]: 7320 nM

c1ccc(N2CCN(CCCc3ccc4c(c3)OCO4)CC2)cc1
Kb [1]: 3800 nM
